# Activity calls are given as the source filed them. No cut-off for these calls is given here.
# Experiments:
# Assay type in all cases: functional, cell-based
# RAW [1] = test: Activation of mouse DN32 cells co-cultured with CD1d-transfected RAW cells assessed as IL-2 release at 100 ng/ml pulsed for 3 hrs and then fixed measured after 16 hrs by ELISA
# Method in brief: (§1)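 CD1d-transfected RAW cells were handled in one of two orders. In one, they were pulsed with 100 ng/ml lipid for 3 h, washed, then fixed with glutaraldehyde. In the other, they were fixed first, then pulsed for 3 h. 10^5 APC were co-cultured with 10^5 iNKT hybridoma cells for 16 h, and supernatant cytokines were measured by ELISA.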
# [2] = Activation of human BM2a.3 cells co-cultured with CD1d-expressing U937 cells assessed as IFN-gamma release after 16 hrs by ELISA; details: U-937
# Method in brief: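 Human iNKT clone BM2a.3 (2.5×10^4) co-cultured with 2.5×10^4 U937 cells and a range of lipid concentrations; cytokines in culture supernatants measured by ELISA after 16 h.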
# RAW [3] = test: Activation of mouse DN32 cells in co-cultured with CD1d-transfected RAW cells assessed as IL-2 release after 16 hrs by ELISA
# Method in brief: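 Mouse iNKT hybridoma DN32 (5×10^4) co-cultured with 5×10^4 RAW cells, CD1d-transfected or untransfected, across a range of lipid concentrations; supernatant cytokines measured by ELISA at 16 h.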
# DN32 = test: Activation of mouse DN32 cells in co-cultured with plate bound antigen presenting cell free CD1d-FC fusion protein assessed as IL-2 release after 16 hrs by ELISA
# Method in brief: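 Plate-bound murine recombinant CD1d-Fc fusion protein loaded with lipid for 16 h, then washed; 5×10^4 iNKT hybridoma cells added per well, with no APC. Cytokines in culture supernatants measured by ELISA.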
# RAW [4] = test: Activation of mouse DN32 cells co-cultured with CD1d-transfected RAW cells assessed as IL-2 release at 100 ng/ml fixed and then pulsed for 3 hrs measured after 16 hrs by ELISA; method in brief: as §1
Structure (SMILES),Activity (RAW [1]),Activity [2],Activity (RAW [3]),Activity (DN32),Activity (RAW [4])
CCCCCCCCCCCCCCCCCCCCCCCCCC(=O)N[C@@H](CO[C@H]1O[C@H](CO)[C@H](O)[C@H](O)[C@H]1O)[C@H](O)[C@H](O)CCCCCCCCCCCCCC,Active,Active,Active,Active,Active
CCCCCCCCCCCCCCCCCCCCCCCCCC(=O)N[C@@H](CO[C@H]1O[C@H](CO)[C@H](O)[C@H](O)[C@H]1O[C@H]1O[C@H](CO)[C@H](O)[C@H](O)[C@H]1O)[C@H](O)[C@H](O)CCCCCCCCCCCCCC,Active,Active,Active,inactive,inactive

# From ChEMBL document CHEMBL1153633, “Synthesis and biological activity of alpha-galactosyl ceramide KRN7000 and galactosyl (alpha1-->2) galactosyl ceramide” (Bioorg Med Chem Lett, 2009)
